MrgX1 ag = human MrgX1 receptor agonism, primary screen; Q96LB2; MrgX1-HEK293 cells, Fluo-4 calcium fluorescence, agonist mode; active compounds read high; B-score at 10 µM; 0.44% of 310,000 active; AID 588627;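 active = calcium response B-score plate-corrected fluorescence ratio at least 3 library SD, with starting fluorescence B-score inside 5 SD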
Target sequence (Q96LB2 whole entry, looked up): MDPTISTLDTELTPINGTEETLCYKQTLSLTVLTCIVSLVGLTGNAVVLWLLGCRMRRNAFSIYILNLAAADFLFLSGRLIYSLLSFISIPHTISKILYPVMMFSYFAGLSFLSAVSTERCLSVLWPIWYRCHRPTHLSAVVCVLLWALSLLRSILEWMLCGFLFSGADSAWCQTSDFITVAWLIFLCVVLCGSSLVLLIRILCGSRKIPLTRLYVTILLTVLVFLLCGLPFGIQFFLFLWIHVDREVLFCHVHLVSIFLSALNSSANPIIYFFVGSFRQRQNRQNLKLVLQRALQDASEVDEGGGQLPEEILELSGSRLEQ
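times = overnight plating, then 30 min 37 °C plus 30 min room-temperature dye loading | assay system = stable human MrgX1 HEK293 cell line | input = fifteen thousand cells per well | signal = kinetic calcium dye fluorescence, Fluo-4 NW | dosing = compound delivered in addition one of three | read-out = B-scored fluorescence response ratio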
RGS4 pot = potentiators or activators of RGS4; HEK293 M3R/inducible RGS4, carbachol calcium flux Fluo4; active compounds read low; B-score at 10 µM; 0.92% of 310,000 active;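 active = B-score of the integrated calcium signal more than 4 SD below the library mean, with starting fluorescence not abnormally high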;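 also: negative B-score means reduced calcium response which marks RGS4 activation or potentiation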
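Reagent: ECmax carbachol challenge; Test system: M3R-expressing HEK293 line, RGS4 induced by doxycycline; Schedule: overnight RGS4 induction, 30 min dye load 37 °C, 20 min compound RT; Detection: calcium dye Fluo4 fluorescence; Read-out: Agonist-evoked peak-minus-minimum fluorescence over baseline, integrated ratio, B score.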
RGS4 block = inhibitors of human RGS4. 0.45% of 310,000 active. HEK293 M3R/RGS4 inducible, Fluo-4 calcium flux; active compounds read high; triggered by carbachol at its EC20. P49798. B-score at 10 µM. AID 463165;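 active = B-score, a plate-corrected calcium signal, over three deviations above library mean, with baseline fluorescence within five deviations of library mean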;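 also: RGS4 expression induced by doxycycline in cells with stable M3 receptor; B-score is computed from the integrated fluorescence ratio over baseline after carbachol; higher B-score means a larger calcium signal and so more RGS4 inhibition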
Target sequence (P49798 whole entry, looked up): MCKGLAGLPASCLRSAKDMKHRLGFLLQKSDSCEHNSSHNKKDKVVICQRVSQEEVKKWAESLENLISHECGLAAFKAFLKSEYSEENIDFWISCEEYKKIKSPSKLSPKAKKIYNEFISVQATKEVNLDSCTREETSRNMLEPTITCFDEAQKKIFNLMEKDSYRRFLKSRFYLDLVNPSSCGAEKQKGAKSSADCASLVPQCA
MrgX1 antag = blocks BAM8-22 activation of human MrgX1 receptor; MRGX1-HEK293 calcium flux, Fluo-4, BAM8-22 antagonism; active compounds read low; 1.3% of 310,000 active; Q96LB2; B-score at 10 µM;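 active = calcium-response B-score plate-corrected more than 3 library SD below zero, starting fluorescence within 5 deviations, no agonist response on first addition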;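 also: peak minus trough fluorescence over baseline after final BAM8-22 challenge near maximal dose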
MrgX1 PAM = human MrgX1 positive allosteric modulation, primary screen. MrgX1-HEK293, Fluo-4 calcium flux, FDSS; active compounds read high. Q96LB2. B-score at 10 µM. AID 588675. 0.63% of 310,000 active;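 active = plate-corrected calcium response at least 3 library SD above typical, normal starting fluorescence, not activating the receptor alone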;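 also: compound read alongside a low EC10 to EC30 dose of BAM8-22 agonist; peak minus trough fluorescence over baseline measured at the second addition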
MrgX1 antag conf = confirmation of human MrgX1 receptor antagonists | AID 602420 | 19% of 2,300 active | MrgX1-HEK293, BAM8-22 calcium flux, Fluo-4; active compounds read low | remaining BAM8-22 calcium response % of control (active compounds read low), % at 10 µM | shares compounds with MrgX1 antag;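 active = remaining agonist calcium response no higher than 100% minus 3 SD of agonist-only control wells, with starting fluorescence near control levels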;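 also: agonist BAM8-22 given at a near maximal EC90 to ECmax level; peak minus minimum fluorescence divided by baseline after agonist addition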
HEK293 Ca flux = MrgX1 antagonist counter-screen hit in parental HEK293 cells; AID 624111; fluorescence ratio F(max-min)/F0 at 10 µM; 2% of 4,000 active; Fluo-4 calcium fluorescence, FDSS; shares compounds with MrgX1 antag;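 active = duplicate-averaged calcium fluorescence ratio at least three times the standard deviation of buffer wells, a nonspecific response in parental cells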
HEK293 Ca counter = MrgX1 allosteric activator counter-screen hit in parental HEK293 cells; shares compounds with MrgX1 antag; parental HEK293 calcium flux, Fluo-4 fluorescence ratio; active compounds read high; fluorescence ratio F(max-min)/F0 at 10 µM; 0.4% of 4,000 active;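 active = calcium fluorescence ratio, averaged over duplicates, at least 3 SD of the buffer-well ratio, meaning a nonspecific response in receptor-free cells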;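 also: untransfected parental HEK293 lacking MrgX1 used as counterscreen for MrgX1 allosteric activators; fluorescence change taken during the second addition on a kinetic imager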
HEK293 Ca cntr2 = counter-screen for MrgX1 activators: effect in parental HEK293 cells | fluorescence ratio F(max-min)/F0 at 10 µM | shares compounds with MrgX1 antag | AID 624115 | 8.7% of 4,000 active | Fluo-4 calcium fluorescence (FDSS); active compounds read high;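 active = calcium fluorescence ratio at least three times the spread of buffer wells, meaning a non-specific response in parental cells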
* marks the source's active call; other numbers are inactive results. Rows were chosen to be rich in hits. Some 3.5% of all compounds tested hit in one or more screens of this group.

Screening O=C(CCc1nc(-c2ccccc2)c(-c2ccccc2)o1)OCc1ccc(Cl)cc1 returned MrgX1 ag inactive, RGS4 pot inactive, RGS4 block inactive, MrgX1 antag inactive and MrgX1 PAM inactive.
`Cc1cc(S(=O)(=O)/N=C(\N)c2ccc(C(N)=O)cc2)cc(C)c1F` gave MrgX1 ag inactive, RGS4 pot inactive, RGS4 block inactive, MrgX1 antag inactive and MrgX1 PAM inactive.
O=C(CCS(=O)(=O)Cc1ccccc1)NC1CCCCC1 was read as MrgX1 ag inactive, RGS4 pot inactive, RGS4 block inactive, MrgX1 antag -4.9*, MrgX1 PAM inactive, MrgX1 antag conf inactive, HEK293 Ca flux inactive, HEK293 Ca counter inactive and HEK293 Ca cntr2 inactive.
Screening O=C(NC(=S)NCCN1CCOCC1)c1ccccc1Cl returned MrgX1 ag inactive, RGS4 pot inactive, RGS4 block inactive, MrgX1 antag -4.9*, MrgX1 PAM inactive, MrgX1 antag conf inactive, HEK293 Ca flux inactive, HEK293 Ca counter inactive and HEK293 Ca cntr2 inactive.
For COc1cc(C(O)P(=O)(OCCC(C)C)c2ccc(N(C)C)cc2)cc(OC)c1OC (stereo not drawn) the results were MrgX1 ag inactive, RGS4 pot inactive, RGS4 block inactive, MrgX1 antag inactive and MrgX1 PAM inactive.
Screening CCOC(=O)Cc1csc(SC(C)C(=O)NC2CCCCC2C)n1 (stereo not drawn) returned MrgX1 ag inactive, RGS4 pot inactive, RGS4 block inactive, MrgX1 antag -5.3*, MrgX1 PAM inactive, MrgX1 antag conf 85%*, HEK293 Ca flux inactive, HEK293 Ca counter inactive and HEK293 Ca cntr2 inactive.
`COc1cccc(/C=C2\CCc3ccccc3C2=O)c1` gave MrgX1 ag inactive, RGS4 pot inactive, RGS4 block inactive, MrgX1 antag inactive and MrgX1 PAM inactive.
For CC(C)C(NS(=O)(=O)c1cccs1)C(=O)NCc1ccc2c(c1)OCO2 (stereo not drawn) the results were MrgX1 ag inactive, RGS4 pot inactive, RGS4 block inactive, MrgX1 antag -4.6*, MrgX1 PAM inactive, MrgX1 antag conf inactive, HEK293 Ca flux inactive, HEK293 Ca counter inactive and HEK293 Ca cntr2 inactive.
`COc1cc(OC)cc(C(=O)N[C@H](C(=O)NCc2ccccc2)C(C)C)c1` gave MrgX1 ag inactive, RGS4 pot inactive, RGS4 block inactive, MrgX1 antag inactive and MrgX1 PAM inactive.
For O=C(CSC1=NCCS1)c1ccc(Cl)cc1 the results were MrgX1 ag inactive, RGS4 pot inactive, RGS4 block inactive, MrgX1 antag inactive and MrgX1 PAM inactive.
For Cc1ccccc1OCCN(C#N)c1nc(N(C)C)nc(N(C)C)n1 the results were MrgX1 ag inactive, RGS4 pot inactive, RGS4 block inactive, MrgX1 antag -4.9*, MrgX1 PAM inactive, MrgX1 antag conf inactive, HEK293 Ca flux inactive, HEK293 Ca counter inactive and HEK293 Ca cntr2 inactive.
For CN1CCN(C(=O)CCCN2C(=O)/C(=C/c3ccccc3)SC2=S)CC1 the results were MrgX1 ag inactive, RGS4 pot inactive, RGS4 block inactive, MrgX1 antag inactive and MrgX1 PAM inactive.
Screening CC(NCC(O)c1ccc([N+](=O)[O-])cc1)C12CC3CC(CC(C3)C1)C2 (stereo not drawn) returned MrgX1 ag inactive, RGS4 pot inactive, RGS4 block inactive, MrgX1 antag inactive and MrgX1 PAM inactive.

Bioassay records (PubChem BioAssay)
